Measurements as given in ChEMBL document CHEMBL1128338, “Synthesis and activity of some antimalarial bisquinolines” (J Med Chem, 1995).

Legend:
[1] = Resistance index as the ratio of IC50 value against FAC8 to that of D10 strains.; assay type: functional
Outline: (§1)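 Ratio of IC50 against the CQ-resistant strain (FAC8 or K1) to IC50 against CQ-sensitive D10. IC50s from 4-day growth assays at c. 1% parasitemia, 2% hematocrit, daily drug-medium replacement, duplicate growth curves.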

[2] = system: Plasmodium falciparum; experiment: In vitro inhibition chloroquine-resistant Plasmodium falciparum K1; assay type: functional, organism-based
Outline: (§2)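 P. falciparum blood-stage cultures plated at c. 1% parasitemia, 2% hematocrit, exposed to a range of drug concentrations (compounds from 30 mM DMSO stocks; final DMSO <0.1%). Incubated 4 days with daily replacement of drug-containing medium. Growth curves run in duplicate; IC50 taken as concentration giving 50% growth inhibition.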

[3] = system: Plasmodium falciparum; experiment: In vitro inhibition of chloroquine-sensitive Plasmodium falciparum D-10; assay type: functional, organism-based; outline: as §2
[4] = Resistance index as the ratio of IC50 value against K1 to that of D10 strains.; assay type: functional; outline: as §1
[5] = system: Plasmodium falciparum; experiment: In vitro inhibition of chloroquine-resistant Plasmodium falciparum FAC8; assay type: functional, organism-based; outline: as §2

Row | SMILES | Resistance index [1] | IC50 [2] [nM] | IC50 [3] [nM] | Resistance index [4] | IC50 [5] [nM]
1 | CCN(CC)CCCC(C)Nc1ccnc2ccc(NC(=O)CCCCCCC(=O)Nc3ccc4nccc(NC(C)CCCN(CC)CC)c4c3)cc12 (stereo not given) | 1 | 7400 | 5000 | 1.5 | 5200
2 | CCN(CC)CCCC(C)Nc1ccnc2ccc(NC(=O)CCCCC(=O)Nc3ccc4nccc(NC(C)CCCN(CC)CC)c4c3)cc12 (stereo not given) | 1.1 | 15900 | 9600 | 1.7 | 10300
3 | CCN(CC)CCCC(C)Nc1ccnc2c(NC(=O)CCC(=O)Nc3cccc4c(NC(C)CCCN(CC)CC)ccnc34)cccc12 (stereo not given) | 2.2 | 2500 | 500 | 5 | 1200
4 | CCN(CC)CCCC(C)Nc1ccnc2c(NC(=O)CCCCCCC(=O)Nc3cccc4c(NC(C)CCCN(CC)CC)ccnc34)cccc12 (stereo not given) | 0.9 | 600 | 380 | 1.6 | 350
5 | CCN(CC)CCCC(C)Nc1ccnc2c(NC(=O)CCCCCCCCC(=O)Nc3cccc4c(NC(C)CCCN(CC)CC)ccnc34)cccc12 (stereo not given) | 1.2 | 290 | 260 | 1.1 | 310
6 | CCN(CC)CCCC(C)Nc1ccnc2c(NC(=O)CCCCC(=O)Nc3cccc4c(NC(C)CCCN(CC)CC)ccnc34)cccc12 (stereo not given) | 0.9 | 230 | 130 | 1.8 | 120
7 | CCN(CC)CCCC(C)Nc1ccnc2ccc(NC(=O)CCCCCCCCC(=O)Nc3ccc4nccc(NC(C)CCCN(CC)CC)c4c3)cc12 (stereo not given) | 0.7 | 8400 | 5700 | 1.5 | 3800
8 | CCN(CC)CCCC(C)Nc1ccnc2ccc(NC(=O)C(=O)Nc3ccc4nccc(NC(C)CCCN(CC)CC)c4c3)cc12 (stereo not given) | 0.7 | 2200 | 2600 | 0.8 | 1800
9 | CCN(CC)CCCC(C)Nc1ccnc2c(NC(=O)C(=O)Nc3cccc4c(NC(C)CCCN(CC)CC)ccnc34)cccc12 (stereo not given) | 1.4 | 2300 | 1300 | 1.7 | 1900
